The source made the active and inactive calls. The calls are words filed in the database; no cut-off is given here.
Columns and labels:
RPMI-8226 [1] = assay: Cytotoxicity against human RPMI8226 cells after 48 hrs by MTT assay; format: functional, cell-based; settings: RPMI-8226, 48 h
In short: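 MTT in RPMI-8226 cells: 1–2 × 10^4 cells per well in complete medium, exposed 48 h to a range of compound concentrations. MTT reduction to formazan read at 570 nm. Quadruplicate wells per group; OD given as % of DMSO-only control set at 100%. IC50 taken from the concentration series.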

MM1.S = assay: Cytotoxicity against human MM1S cells after 48 hrs by MTT assay; format: functional, cell-based
In short: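 MM1.S myeloma cells (DEPTOR-over-expressing) in 48 h MTT: 1–2 × 10^4 cells per well, graded compound concentrations, formazan at 570 nm. Quadruplicate wells; survival as % of DMSO control; IC50 derived from the concentration range.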

RPMI-8226 [2] = assay: Cytotoxicity against human RPMI8226 cells at 1 to 2 uM after 6 hrs by MTT assay; format: cell-based; settings: rpmi-8226, 6 h
RPMI-8226 [3] = assay: Cytotoxicity against human RPMI8226 cells at 0.5 uM after 6 hrs by MTT assay; format: cell-based; settings: rpmi-8226, 6 h
RPMI-8226 [4] = assay: Cytotoxicity against human RPMI8226 cells at 0.05 to 0.2 uM after 6 hrs by MTT assay; format: cell-based; settings: rpmi-8226, 6 h
[5] = molecular target: DEP domain-containing mTOR-interacting protein (Homo sapiens) (UniProt Q8TB45); assay: Inhibition of DEPTOR in human RPMI8226 cells assessed as upregulation of mTORC1-dependant p21 expression at 0.5 to 2 uM after 6 hrs by Western blot analysis; format: cell-based
[6] = molecular target: DEP domain-containing mTOR-interacting protein (Homo sapiens) (UniProt Q8TB45); assay: Inhibition of mTOR binding to DEPTOR in human RPMI8226 cells assessed as increase in mTORC1-associated p70 phosphorylation at […] after 6 hrs by Western blot analysis; format: cell-based
RPMI-8226 [7] = assay: Induction of apoptosis in human RPMI8226 cells assessed as caspase3 activation at 0.12 to 2 uM after 48 hrs by cytofix/cytoperm staining based flow cytometry; format: functional, cell-based
In short: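 Caspase-3 flow cytometry 48 h after drug exposure of 8226 cells. 10^6 cells washed in PBS, fixed and permeabilized in cytofix/cytoperm, stained 30 min with PE-conjugated anti-active-caspase-3 (1:5 dilution). % apoptosis = drug-treated minus DMSO-control positives; mean ± SD, n = 4.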

PBL = assay: Cytotoxicity against PBL (unknown origin) after 48 hrs by MTT assay; format: cell-based
In short: (§1)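 Normal peripheral blood lymphocytes tested head-to-head with 8226 myeloma cells in 48 h MTT assays. […] Therapeutic index = IC50(PBL)/IC50(8226).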

[8] = Therapeutic index, ratio of IC50 for PBL (unknown origin) to IC50 for human RPMI8226 cells; in short: as §1
[9] = molecular target: DEP domain-containing mTOR-interacting protein (Homo sapiens) (UniProt Q8TB45); assay: Inhibition of mTOR binding to DEPTOR in human RPMI8226 cells assessed as increase in mTORC1-associated p70 phosphorylation at 1 uM after 6 hrs by Western blot analysis; format: cell-based
In short: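 8226 cells exposed 6 h to compound, DMSO in untreated controls. Lysates run on 12.5% SDS-PAGE, transferred to PVDF, probed for phospho- and total p70. Densitometric phospho/total ratio expressed as fold versus parent compound B set at 1; mean ± SD, n = 4.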

[10] = molecular target: DEP domain-containing mTOR-interacting protein (Homo sapiens) (UniProt Q8TB45); assay: Inhibition of mTOR binding to DEPTOR in human RPMI8226 cells assessed as increase in mTORC2-associated AKT phosphorylation at S473 residue by Western blot analysis; format: cell-based
[11] = molecular target: DEP domain-containing mTOR-interacting protein (Homo sapiens) (UniProt Q8TB45); assay: Inhibition of mTOR binding to DEPTOR in human RPMI8226 cells at 0.5 uM treated 6 hrs followed by DEPTOR immunoprecipitation by immunoblotting analysis; format: cell-based
In short: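 Co-immunoprecipitation: 8226 cells treated 6 h with DMSO or 0.5 µM compound. DEPTOR immunoprecipitated; precipitates immunoblotted for DEPTOR and bound mTOR.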

RPMI-8226 [12] = assay: Cytotoxicity against RAPTOR knockdown human RPMI8226 cells at 0.12 to 1 uM after 48 hrs by MTT assay; format: functional, cell-based
In short: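 8226 cells infected with lentivirus carrying shRAPTOR or control shSCRAMBLE, knockdown confirmed by immunoblot. Cells then incubated with increasing compound concentrations; MTT read-out after 48 h, formazan at 570 nm, as % of DMSO control.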

RPMI-8226 [13] = assay: Cytotoxicity against human RPMI8226 cells after 48 hrs in presence of mTOR inhibitor pp242 by MTT assay; format: functional, cell-based
RPMI-8226 [14] = assay: Induction of apoptosis in human RPMI8226 cells assessed as caspase3 activation in presence of mTOR inhibitor pp242 by cytofix/cytoperm staining based flow cytometry; format: functional, cell-based
[15] = molecular target: DEP domain-containing mTOR-interacting protein (Homo sapiens) (UniProt Q8TB45); assay: Inhibition of mTOR binding to DEPTOR in human RPMI8226 cells assessed as increase in mTORC1-associated 4E-BP1 phosphorylation by Western blot analysis; format: cell-based
[16] = molecular target: DEP domain-containing mTOR-interacting protein (Homo sapiens) (UniProt Q8TB45); assay: Inhibition of mTOR binding to DEPTOR in human RPMI8226 cells assessed as increase in mTORC1-associated S6 phosphorylation by Western blot analysis; format: cell-based
[17] = molecular target: DEP domain-containing mTOR-interacting protein (Homo sapiens) (UniProt Q8TB45); assay: Inhibition of mTOR binding to DEPTOR in human RPMI8226 cells assessed as increase in mTORC2-associated SGK phosphorylation by Western blot analysis; format: cell-based
[18] = molecular target: DEP domain-containing mTOR-interacting protein (Homo sapiens) (UniProt Q8TB45); assay: Inhibition of mTOR binding to DEPTOR in human RPMI8226 cells assessed as decrease in AKT phosphorylation at […] residue by Western blot analysis; format: cell-based

Sequence of DEP domain-containing mTOR-interacting protein (Homo sapiens) (Q8TB45 whole entry, the tested form may be a part): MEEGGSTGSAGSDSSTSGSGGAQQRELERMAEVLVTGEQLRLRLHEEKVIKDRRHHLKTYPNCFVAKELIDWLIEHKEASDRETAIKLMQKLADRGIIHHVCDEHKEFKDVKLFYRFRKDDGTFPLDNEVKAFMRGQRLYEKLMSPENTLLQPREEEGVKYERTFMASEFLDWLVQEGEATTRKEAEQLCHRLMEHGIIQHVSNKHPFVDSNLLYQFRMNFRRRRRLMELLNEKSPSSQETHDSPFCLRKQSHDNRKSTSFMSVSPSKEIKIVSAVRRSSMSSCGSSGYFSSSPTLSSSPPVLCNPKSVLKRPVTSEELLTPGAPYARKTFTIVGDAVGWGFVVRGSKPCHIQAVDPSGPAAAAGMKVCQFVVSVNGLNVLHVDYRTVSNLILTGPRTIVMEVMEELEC

Compound	IC50 (RPMI-8226 [1]) [nM]	IC50 (MM1.S) [nM]	further results
Fc1cccc(NN=C2c3ccccc3-c3ccccc32)c1	> 5000	> 5000	–
NN=C1c2ccccc2-c2ccccc21	> 5000	–	–
O=C(NN=C1C(Cl)=C(Cl)C(Cl)=C1Cl)c1ccccc1	600	800	Activity (RPMI-8226 [2]): Toxic; Activity (RPMI-8226 [3]): Toxic; Activity (RPMI-8226 [4]): Non-Toxic
COc1cccc(NN=C2C(Cl)=C(Cl)C(Cl)=C2Cl)c1	> 3000	> 3000	–
NN=C(c1ccccc1)c1ccccc1	> 5000	> 5000	–
C#CCOC(=O)NN=C1C(Cl)=C(Cl)C(Cl)=C1Cl	800	–	–
ON=C1C(Cl)=C(Cl)C(Cl)=C1Cl	> 5000	–	–
CC(=O)NN=C1C(Cl)=C(Cl)C(Cl)=C1Cl	1000	–	–
Fc1ccccc1NN=C1C(Cl)=C(Cl)C(Cl)=C1Cl	> 3000	> 3000	–
CC(C)(C)C(=O)NN=C1C(Cl)=C(Cl)C(Cl)=C1Cl	90 to 120	2000	inhibition [5]: Active; inhibition [6]: Active; Activity (RPMI-8226 [7]): Active; IC50 (PBL): 1250 nM; Ratio IC50 [8]: 14; inhibition [9]: Active
Cc1ccc(C(=O)N(N=C2C(Cl)=C(Cl)C(Cl)=C2Cl)C(=O)c2ccc(C)cc2)cc1	500	500	–
ClC1=C(Cl)C(Cl)=C(Cl)C1=NN(c1ccccc1)c1ccccc1	> 3000	> 3000	–
CC(C)(C)OC(=O)NN=C1C(Cl)=C(Cl)C(Cl)=C1Cl	100 to 110	600	inhibition [10]: Active; inhibition [5]: Active; inhibition [6]: Active; Activity (RPMI-8226 [7]): Active; IC50 (PBL): 5000 nM; Ratio IC50 [8]: 45.5; inhibition [11]: Active; Activity (RPMI-8226 [12]): inactive; Activity (RPMI-8226 [13]): inactive; Activity (RPMI-8226 [14]): inactive; inhibition [15]: Active; inhibition [16]: Active; inhibition [17]: Active; inhibition [18]: Active; inhibition [9]: Active
C#CC(C)(C)OC(=O)NN=C1C(Cl)=C(Cl)C(Cl)=C1Cl	> 5000	–	–
O=C(c1ccccc1)N(N=C1C(Cl)=C(Cl)C(Cl)=C1Cl)C(=O)c1ccccc1	800	2000	–
